Experimental data reported in ChEMBL document CHEMBL1141286, “Benzochromenones from the marine crinoid Comantheria rotula inhibit hypoxia-inducible factor-1 (HIF-1) in cell-based reporter assays and differentially suppress the growth of certain tumor cell lines” (J Nat Prod, 2007).

What was measured:
[1] = test system: KM12; test: Growth inhibition of human KM12 cells; type: functional
[2] = test system: CCRF-CEM; test: Growth inhibition of human CCRF-CEM cells; type: functional
[3] = test system: M14; test: Growth inhibition of human M14 cells; type: functional
[4] = test system: CAKI-1; test: Growth inhibition of human CAKI1 cells; type: functional
[5] = Inhibition of HIF1 activation in PC3 cells by TK-luciferase assay; type: cell-based; details: Homo sapiens, PC-3
Outline: (§1)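 HIF-1 reporter (pHRE-TK-Luc) assays in transfected PC-3 or T47D cells; HIF-1 induced by hypoxia or by the hypoxia mimetic 1,10-phenanthroline (10 μM); compounds at half-log concentrations; luciferase activity measured; IC50 from experiments in triplicate.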

[6] = test system: HCT-15; test: Growth inhibition of human HCT15 cells; type: functional
[7] = test system: Malme-3M; test: Growth inhibition of human MALME-3M cells; type: functional
[8] = test system: MCF7; test: Growth inhibition of human MCF7 cells; type: functional
[9] = test system: UO-31; test: Growth inhibition of human UO31 cells; type: functional
[10] = test system: EKVX; test: Growth inhibition of human EKVX cells; type: functional
[11] = test system: PC-3; test: Growth inhibition of human PC3 cells; type: functional
[12] = test system: MDA-MB-231; test: Growth inhibition of human MDA-MB-231 cells; type: functional
[13] = test system: U-251; test: Growth inhibition of human U251 cells; type: functional
[14] = test system: NCI-H23; test: Growth inhibition of human NCI-H23 cells; type: functional
[15] = test system: Hs-578T; test: Growth inhibition of human HS578T cells; type: functional
[16] = test system: DU-145; test: Growth inhibition of human DU145 cells; type: functional
[17] = test system: SNB-19; test: Growth inhibition of human SNB19 cells; type: functional
[18] = test system: IGROV-1; test: Growth inhibition of human IGROV1 cells; type: functional
[19] = test system: HL-60; test: Growth inhibition of human HL60 cells; type: functional
[20] = test system: UACC-257; test: Growth inhibition of human UACC257 cells; type: functional
[21] = test system: OVCAR-8; test: Growth inhibition of human OVACAR8 cells; type: functional
[22] = test system: T47D; test: Growth inhibition of human T47D cells; type: functional
[23] = test system: SF-268; test: Growth inhibition of human SF268 cells; type: functional
[24] = test system: MDA-MB-435; test: Growth inhibition of human MDA-MB-435 cells; type: functional
[25] = test system: HT-29; test: Growth inhibition of human HT29 cells; type: functional
[26] = test system: A549; test: Growth inhibition of human A549 cells; type: functional
[27] = test system: SK-MEL-5; test: Growth inhibition of human SK-MEL5 cells; type: functional
[28] = test system: SF-539; test: Growth inhibition of human SF539 cells; type: functional
[29] = test system: TK-10; test: Growth inhibition of human TK10 cells; type: functional
[30] = test system: SK-OV-3; test: Growth inhibition of human SK-OV3 cells; type: functional
[31] = Growth inhibition of human OVACAR3 cells; type: functional
[32] = test system: COLO 205; test: Growth inhibition of human COLO205 cells; type: functional
[33] = test system: NCI/ADR-RES; test: Growth inhibition of human NCI/ADR-RES cells; type: functional
[34] = test system: OVCAR-5; test: Growth inhibition of human OVACAR5 cells; type: functional
[35] = test system: ACHN; test: Growth inhibition of human ACHN cells; type: functional
[36] = test system: SK-MEL-2; test: Growth inhibition of human SK-MEL2 cells; type: functional
[37] = test system: 786-0; test: Growth inhibition of human 786-0 cells; type: functional
[38] = test system: SN12C; test: Growth inhibition of human SN12C cells; type: functional
[39] = test system: SR; test: Growth inhibition of human SR cells; type: functional
[40] = test system: A498; test: Growth inhibition of human A498 cells; type: functional
[41] = test system: HOP-92; test: Growth inhibition of human HOP92 cells; type: functional
[42] = Inhibition of 1,10-phenanthroline-induced HIF1 activation in T47D cells by TK-luciferase assay; type: cell-based; details: Homo sapiens; outline: as §1
[43] = test system: NCI-H522; test: Growth inhibition of human NCI-H522 cells; type: functional
[44] = read-out: Log LC50 (the source's name) (converted)

SMILES: CCCc1cc(=O)c2c(OC)c3c(OC)cc(O)c(Oc4c(O)cc(OC)c5c(OC)c6c(=O)cc(CCC)oc6cc45)c3cc2o1
- GI50 [1]: 13.8 µM
- CC50 [1, 44]: 69.2 µM
- TGI ([1]; read-out: Log TGI (converted)): 30.9 µM
- GI50 [2]: 2.34 µM
- LC50 [2]: > 100 µM
- TGI ([2]; read-out: Log TGI (converted)): 14.1 µM
- GI50 [3]: 3.02 µM
- LC50 (50% lethal concentration) [3]: 34.7 µM
- TGI ([3]; read-out: Log TGI (converted)): 11.5 µM
- GI50 [4]: 11 µM
- LC50 [4]: 47.9 µM
- TGI ([4]; read-out: Log TGI (converted)): 22.9 µM
- IC50 [5]: 10 µM
- GI50 [6]: 7.41 µM
- CC50 [6, 44]: 47.9 µM
- TGI ([6]; read-out: Log TGI (converted)): 20.4 µM
- GI50 [7]: 7.41 µM
- CC50 [7, 44]: 49 µM
- TGI ([7]; read-out: Log TGI (converted)): 20.4 µM
- GI50 [8]: 3.31 µM
- LC50 [8]: 100 µM
- TGI ([8]; read-out: Log TGI (converted)): 10 µM
- GI50 [9]: 6.61 µM
- LC50 [9]: 45.7 µM
- TGI ([9]; read-out: Log TGI (converted)): 19.5 µM
- GI50 [10]: 4.37 µM
- CC50 [10, 44]: 44.7 µM
- TGI ([10]; read-out: Log TGI (converted)): 16.6 µM
- GI50 [11]: 6.31 µM
- LC50 [11]: 46.8 µM
- TGI ([11]; read-out: Log TGI (converted)): 20 µM
- GI50 [12]: 6.31 µM
- LC50 [12]: 53.7 µM
- TGI ([12]; read-out: Log TGI (converted)): 21.4 µM
- GI50 [13]: 4.68 µM
- LC50 [13]: 41.7 µM
- TGI ([13]; read-out: Log TGI (converted)): 15.8 µM
- GI50 [14]: 2.45 µM
- CC50 [14, 44]: 33.9 µM
- TGI ([14]; read-out: Log TGI (converted)): 6.92 µM
- GI50 [15]: 5.89 µM
- LC50 [15]: 100 µM
- TGI ([15]; read-out: Log TGI (converted)): 69.2 µM
- GI50 [16]: 6.03 µM
- CC50 [16, 44]: 43.7 µM
- TGI ([16]; read-out: Log TGI (converted)): 18.6 µM
- GI50 [17]: 15.8 µM
- LC50 [17]: 55 µM
- TGI ([17]; read-out: Log TGI (converted)): 29.5 µM
- GI50 [18]: 10.2 µM
- CC50 [18, 44]: 57.5 µM
- TGI ([18]; read-out: Log TGI (converted)): 24 µM
- GI50 [19]: 3.89 µM
- LC50 [19]: 79.4 µM
- TGI ([19]; read-out: Log TGI (converted)): 11.2 µM
- GI50 [20]: 3.8 µM
- LC50 [20]: 40.7 µM
- TGI ([20]; read-out: Log TGI (converted)): 13.8 µM
- GI50 [21]: 4.68 µM
- LC50 [21]: 100 µM
- TGI ([21]; read-out: Log TGI (converted)): 53.7 µM
- GI50 [22]: 3.63 µM
- LC50 [22]: 91.2 µM
- TGI ([22]; read-out: Log TGI (converted)): 12.9 µM
- GI50 [23]: 12.6 µM
- LC50 [23]: 66.1 µM
- TGI ([23]; read-out: Log TGI (converted)): 28.8 µM
- GI50 [24]: 2.24 µM
- LC50 [24]: 15.8 µM
- TGI ([24]; read-out: Log TGI (converted)): 5.13 µM
- GI50 [25]: 13.2 µM
- CC50 [25, 44]: 79.4 µM
- TGI ([25]; read-out: Log TGI (converted)): 32.4 µM
- GI50 [26]: 11.2 µM
- CC50 [26, 44]: 72.4 µM
- TGI ([26]; read-out: Log TGI (converted)): 28.8 µM
- GI50 [27]: 2.09 µM
- LC50 [27]: 7.08 µM
- TGI ([27]; read-out: Log TGI (converted)): 3.8 µM
- GI50 [28]: 11.2 µM
- LC50 [28]: 50.1 µM
- TGI ([28]; read-out: Log TGI (converted)): 23.4 µM
- GI50 [29]: 17 µM
- LC50 [29]: 57.5 µM
- TGI ([29]; read-out: Log TGI (converted)): 31.6 µM
- GI50 [30]: 15.1 µM
- LC50 [30]: 53.7 µM
- TGI ([30]; read-out: Log TGI (converted)): 28.2 µM
- GI50 [31]: 2.19 µM
- CC50 [31, 44]: 57.5 µM
- TGI ([31]; read-out: Log TGI (converted)): 8.71 µM
- GI50 [32]: 10 µM
- CC50 [32, 44]: 57.5 µM
- TGI ([32]; read-out: Log TGI (converted)): 24 µM
- GI50 [33]: 6.76 µM
- LC50 (concentration killing 50% of cells) [33]: 100 µM
- TGI ([33]; read-out: Log TGI (converted)): 67.6 µM
- GI50 [34]: 7.08 µM
- LC50 [34]: 100 µM
- TGI ([34]; read-out: Log TGI (converted)): 30.9 µM
- GI50 [35]: 7.08 µM
- CC50 [35, 44]: 45.7 µM
- TGI ([35]; read-out: Log TGI (converted)): 20 µM
- GI50 [36]: 10.7 µM
- LC50 [36]: 61.7 µM
- TGI ([36]; read-out: Log TGI (converted)): 25.7 µM
- GI50 [37]: 9.33 µM
- LC50 [37]: 49 µM
- TGI ([37]; read-out: Log TGI (converted)): 21.9 µM
- GI50 [38]: 2.09 µM
- LC50 [38]: 14.1 µM
- TGI ([38]; read-out: Log TGI (converted)): 4.79 µM
- GI50 [39]: 2.88 µM
- CC50 [39, 44]: 77.6 µM
- TGI ([39]; read-out: Log TGI (converted)): 7.08 µM
- GI50 [40]: 18.2 µM
- LC50 [40]: 60.3 µM
- TGI ([40]; read-out: Log TGI (converted)): 33.1 µM
- GI50 [41]: 2.14 µM
- CC50 [41, 44]: 50.1 µM
- TGI ([41]; read-out: Log TGI (converted)): 13.8 µM
- IC50 [42]: 0.8 µM
- GI50 [43]: 6.61 µM
- CC50 [43, 44]: 60.3 µM
- TGI ([43]; read-out: Log TGI (converted)): 21.9 µM
